Source: ChEMBL document CHEMBL4011624, “The 1,2,4-Triazolo[4,3-a]pyrazin-3-one as a Versatile Scaffold for the Design of Potent Adenosine Human Receptor Antagonists. Structural Investigations to Target the A2A Receptor Subtype” (J Med Chem, 2017)
Activity calls are given as the source filed them. No cut-off for these calls is given here.

How the values were obtained:
[1] = biological target: T1, Adenosine receptor A2a (Homo sapiens, UniProt P29274); experiment: Displacement of [3H]NECA from human adenosine receptor A2A expressed in CHO cell membranes after 3 hrs by microbeta scintillation counting method
T1 sequence (P29274 whole entry): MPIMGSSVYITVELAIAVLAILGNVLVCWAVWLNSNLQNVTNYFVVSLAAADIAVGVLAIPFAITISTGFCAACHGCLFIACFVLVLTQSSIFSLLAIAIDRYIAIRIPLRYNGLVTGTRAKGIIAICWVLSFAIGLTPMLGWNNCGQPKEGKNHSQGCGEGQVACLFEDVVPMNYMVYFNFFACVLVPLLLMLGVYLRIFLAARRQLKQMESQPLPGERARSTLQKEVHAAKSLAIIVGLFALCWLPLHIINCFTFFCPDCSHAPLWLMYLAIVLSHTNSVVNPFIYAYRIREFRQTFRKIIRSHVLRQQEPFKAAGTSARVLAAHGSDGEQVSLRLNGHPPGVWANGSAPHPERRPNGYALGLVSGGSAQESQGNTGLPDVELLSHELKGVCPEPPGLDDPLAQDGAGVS

[2] = biological target: T2, Adenosine receptor A3 (Homo sapiens, UniProt P0DMS8); experiment: Displacement of [3H]HEMADO from human adenosine receptor A3 expressed in CHO cell membranes after 3 hrs by microbeta scintillation counting method
T2 sequence (P0DMS8 whole entry): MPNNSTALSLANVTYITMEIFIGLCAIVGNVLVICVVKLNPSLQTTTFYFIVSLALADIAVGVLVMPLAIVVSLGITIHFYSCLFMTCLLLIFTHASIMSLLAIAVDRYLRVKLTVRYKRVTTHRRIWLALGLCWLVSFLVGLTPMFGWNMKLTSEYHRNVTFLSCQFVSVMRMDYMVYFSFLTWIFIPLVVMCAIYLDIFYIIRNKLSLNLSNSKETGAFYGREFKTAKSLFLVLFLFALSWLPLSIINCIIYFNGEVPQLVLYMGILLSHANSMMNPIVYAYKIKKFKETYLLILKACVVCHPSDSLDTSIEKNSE

[3] = biological target: T3, Adenosine receptor A1 (Homo sapiens, UniProt P30542); experiment: Displacement of [3H]CCPA from human adenosine receptor A1 expressed in CHO cell membranes after 3 hrs by microbeta scintillation counting method
T3 sequence (P30542 whole entry): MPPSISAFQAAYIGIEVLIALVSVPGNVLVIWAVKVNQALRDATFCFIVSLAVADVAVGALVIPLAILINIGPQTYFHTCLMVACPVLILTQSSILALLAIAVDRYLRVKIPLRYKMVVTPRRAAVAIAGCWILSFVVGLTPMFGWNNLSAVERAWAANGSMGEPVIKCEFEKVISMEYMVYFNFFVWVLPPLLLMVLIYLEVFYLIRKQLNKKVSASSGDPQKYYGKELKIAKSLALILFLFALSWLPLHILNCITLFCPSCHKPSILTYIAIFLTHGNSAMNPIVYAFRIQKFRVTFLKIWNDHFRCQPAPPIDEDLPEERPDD

[4] = biological target: T4, Adenosine receptor A2b (Homo sapiens, UniProt P29275); experiment: Antagonist activity at human adenosine receptor A2B expressed in CHO cell membranes assessed as inhibition of NECA-induced increase of cAMP accumulation preincubated for 10 mins followed by NECA addition measured after 10 mins by GloSensor cAMP assay; assay type: functional, cell-based
T4 sequence (P29275 whole entry): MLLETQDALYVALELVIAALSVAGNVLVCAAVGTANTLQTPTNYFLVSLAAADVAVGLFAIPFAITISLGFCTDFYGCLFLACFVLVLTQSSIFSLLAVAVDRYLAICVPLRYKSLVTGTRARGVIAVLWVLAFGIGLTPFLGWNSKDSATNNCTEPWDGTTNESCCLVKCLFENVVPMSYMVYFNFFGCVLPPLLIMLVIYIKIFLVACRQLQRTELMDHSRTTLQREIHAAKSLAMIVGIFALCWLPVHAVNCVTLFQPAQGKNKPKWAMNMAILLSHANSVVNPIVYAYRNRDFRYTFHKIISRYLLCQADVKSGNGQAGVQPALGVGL
Method in brief: (§1)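 Receptors stably transfected in CHO cells. Antagonism read as inhibition of the NECA-stimulated rise in cAMP levels. IC50 values were derived from dose-response curves.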

[5] = biological target: T1, Adenosine receptor A2a; experiment: Antagonist activity at human adenosine receptor A2A expressed in CHO cell membranes assessed as inhibition of NECA-induced increase of cAMP accumulation preincubated for 10 mins followed by NECA addition measured after 10 mins by GloSensor cAMP assay; assay type: functional, cell-based; method in brief: as §1
[6] = tested on: SH-SY5Y; experiment: Cytotoxicity against human SH-SY5Y cells assessed as increase in cell viability at 0.5 to 30 nM after 24 hrs by Celltiter-Glo luminescent assay; assay type: cell-based; conditions: 0.03 µM
[7] = tested on: SH-SY5Y; experiment: Neuroprotective activity against MPP+-induced toxicity in human SH-SY5Y cells assessed as increase in cell viability at 15 nM pretreated for 1 hr followed by MPP+ addition measured after 24 hrs in the presence of human adenosine receptor A2A agonist CGS21680 by Celltiter-Glo luminescent assay; assay type: functional, cell-based
Method in brief: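 SH-SY5Y cells were given MPP+ (1.5 mM, 24 h) plus test agent at 15 nM, together with the A2A agonist CGS21680 at 10 to 100 nM, and cell viability was then measured.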

[8] = tested on: SH-SY5Y; experiment: Neuroprotective activity against MPP+-induced toxicity in human SH-SY5Y cells assessed as increase in cell viability at 15 nM pretreated for 1 hr followed by MPP+ addition measured after 24 hrs by Celltiter-Glo luminescent assay; assay type: functional, cell-based
Method in brief: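 SH-SY5Y human neuroblastoma cells were exposed to MPP+ at 1.5 mM for 24 h, with test agent present, and cell viability was then measured. The MPP+ level was chosen from a pilot range of 50 μM to 3 mM over 24 h.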

Nc1nc(-c2ccccc2)cn2c(=O)n(-c3ccccc3)nc12
Ki [1]: 10 nM
Ki [2]: 11 nM
Ki [3]: 13 nM
IC50 [4]: > 30 µM

CCOc1ccc(-c2cn3c(=O)n(-c4ccccc4)nc3c(N)n2)cc1
Ki [1]: 2.9 nM
IC50 [5]: 98 nM
Ki [2]: > 30000 nM
Ki [3]: > 30000 nM
IC50 [4]: > 30 µM

Cc1cn2c(=O)n(-c3ccccc3)nc2c(=O)[nH]1
Ki [1]: > 30000 nM
Ki [2]: 60 nM
Ki [3]: > 30000 nM
IC50 [4]: > 30 µM

O=c1[nH]c(-c2ccc(O)cc2)cn2c(=O)n(-c3ccccc3)nc12
Ki [1]: > 30000 nM
Ki [2]: 207 nM
Ki [3]: 616 nM
IC50 [4]: > 30 µM

COc1cccc(-c2cn3c(=O)n(-c4ccccc4)nc3c(=O)[nH]2)c1
Ki [1]: > 30000 nM
Ki [2]: > 30000 nM
Ki [3]: > 30000 nM
IC50 [4]: > 30 µM

COc1ccc(-n2nc3c(=O)[nH]c(C)cn3c2=O)cc1
Ki [1]: > 30000 nM
Ki [2]: 50 nM
Ki [3]: > 30000 nM
IC50 [4]: > 30 µM

C#CCOc1cccc(-c2cn3c(=O)n(-c4ccccc4)nc3c(N)n2)c1
Ki [1]: 5.1 nM
Ki [2]: 67 nM
Ki [3]: 45 nM
IC50 [4]: > 30 µM

CC(C)Oc1ccc(-c2cn3c(=O)n(-c4ccccc4)nc3c(N)n2)cc1
Ki [1]: 7.4 nM
Ki [2]: > 30000 nM
Ki [3]: > 30000 nM
IC50 [4]: > 30 µM

COc1ccc(-n2nc3c(=O)[nH]c(-c4ccccc4)cn3c2=O)cc1
Ki [1]: > 30000 nM
Ki [2]: 214 nM
Ki [3]: > 30000 nM
IC50 [4]: > 30 µM

COc1ccc(-c2cn3c(=O)n(-c4ccccc4)nc3c(=O)[nH]2)cc1
Ki [1]: > 30000 nM
Ki [2]: > 30000 nM
Ki [3]: > 30000 nM
IC50 [4]: > 30 µM

Nc1nc(-c2ccc(OCC3CCC3)cc2)cn2c(=O)n(-c3ccccc3)nc12
Ki [1]: > 30000 nM
Ki [2]: > 30000 nM
Ki [3]: > 30000 nM
IC50 [4]: > 30 µM

O=c1[nH]c(-c2cccc(O)c2)cn2c(=O)n(-c3ccccc3)nc12
Ki [1]: 4070 nM
Ki [2]: 1050 nM
Ki [3]: 698 nM
IC50 [4]: > 30 µM

Cc1ccc(-c2cn3c(=O)n(-c4ccccc4)nc3c(N)n2)cc1
Ki [1]: > 30000 nM
Ki [2]: > 30000 nM
Ki [3]: > 30000 nM
IC50 [4]: > 30 µM

COc1ccc(-n2nc3c(N)nc(C)cn3c2=O)cc1
Ki [1]: 1040 nM
Ki [2]: 255 nM
Ki [3]: 1740 nM
IC50 [4]: > 30 µM

Nc1nc(-c2cccc(O)c2)cn2c(=O)n(-c3ccccc3)nc12
Ki [1]: 3.5 nM
Ki [2]: 134 nM
Ki [3]: 14 nM
IC50 [4]: > 30 µM

Nc1ccc(-n2nc3c(N)nc(-c4ccccc4)cn3c2=O)cc1
Ki [1]: 3480 nM
Ki [2]: 650 nM
Ki [3]: 8.9 nM
IC50 [4]: > 30 µM

Nc1nc(-c2cccc(OCc3ccccc3)c2)cn2c(=O)n(-c3ccccc3)nc12
Ki [1]: > 30000 nM
Ki [2]: > 30000 nM
Ki [3]: > 30000 nM
IC50 [4]: > 30 µM

O=c1[nH]c(-c2ccccc2)cn2c(=O)n(-c3ccc(O)cc3)nc12
Ki [1]: 387 nM
Ki [2]: 0.37 nM
Ki [3]: 129 nM
IC50 [4]: > 30 µM

Cc1ccc(-c2cn3c(=O)n(-c4ccccc4)nc3c(=O)[nH]2)cc1
Ki [1]: > 30000 nM
Ki [2]: > 30000 nM
Ki [3]: > 30000 nM
IC50 [4]: > 30 µM

COc1ccccc1-n1nc2c(N)nc(-c3ccccc3)cn2c1=O
Ki [1]: 309 nM
Ki [2]: 392 nM
Ki [3]: 247 nM
IC50 [4]: > 30 µM

COc1cccc(-c2cn3c(=O)n(-c4ccccc4)nc3c(N)n2)c1
Ki [1]: 6.8 nM
Ki [2]: 42 nM
Ki [3]: 44 nM
IC50 [4]: > 30 µM

Nc1ccc(-n2nc3c(=O)[nH]c(-c4ccccc4)cn3c2=O)cc1
Ki [1]: 415 nM
Ki [2]: 63 nM
Ki [3]: 247 nM
IC50 [4]: > 30 µM

COc1ccc(-c2cn3c(=O)n(-c4ccccc4)nc3c(N)n2)cc1
Activity [6]: Non-Toxic
Ki [1]: 7.2 nM
IC50 [5]: 180 nM
Activity [7]: inactive
Ki [2]: > 30000 nM
Ki [3]: > 30000 nM
Activity [8]: Active
IC50 [4]: > 30 µM

Nc1nc(-c2ccccc2)cn2c(=O)n(-c3ccc([N+](=O)[O-])cc3)nc12
Ki [1]: 402 nM
Ki [2]: > 30000 nM
Ki [3]: 8.1 nM
IC50 [4]: > 30 µM

Nc1nc(-c2ccccc2)cn2c(=O)n(-c3ccccc3O)nc12
Ki [1]: 47 nM
Ki [2]: 1560 nM
IC50 [4]: > 30 µM

Nc1nc(-c2ccc(O)cc2)cn2c(=O)n(-c3ccccc3)nc12
Ki [1]: 45 nM
Ki [2]: 53 nM
Ki [3]: 45 nM
IC50 [4]: > 30 µM

COc1ccccc1-n1nc2c(=O)[nH]c(-c3ccccc3)cn2c1=O
Ki [1]: > 30000 nM
Ki [2]: 5200 nM
Ki [3]: 2140 nM
IC50 [4]: > 30 µM

CCCOc1ccc(-c2cn3c(=O)n(-c4ccccc4)nc3c(N)n2)cc1
Ki [2]: > 30000 nM
Ki [3]: > 30000 nM
IC50 [4]: > 30 µM

Nc1nc(-c2ccccc2)cn2c(=O)n(-c3ccc(O)cc3)nc12
Ki [1]: 138 nM
Ki [2]: 429 nM
Ki [3]: 18 nM
IC50 [4]: > 30 µM

COc1ccc(-n2nc3c(N)nc(-c4ccccc4)cn3c2=O)cc1
Ki [1]: 78 nM
Ki [2]: 117 nM
Ki [3]: 20 nM
IC50 [4]: > 30 µM

Nc1nc(-c2ccc(OCc3ccccc3)cc2)cn2c(=O)n(-c3ccccc3)nc12
Ki [1]: 708 nM
Ki [2]: > 30000 nM
Ki [3]: 3700 nM
IC50 [4]: > 30 µM

Nc1nc(-c2ccc(OCC3CC3)cc2)cn2c(=O)n(-c3ccccc3)nc12
Ki [1]: > 30000 nM
Ki [2]: > 30000 nM
Ki [3]: > 30000 nM
IC50 [4]: > 30 µM

O=c1[nH]c(-c2ccccc2)cn2c(=O)n(-c3ccccc3)nc12
Ki [1]: > 30000 nM
Ki [2]: 96 nM
Ki [3]: > 30000 nM
IC50 [4]: > 30 µM

Cc1cn2c(=O)n(-c3ccc(O)cc3)nc2c(=O)[nH]1
Ki [2]: 229 nM
Ki [3]: 5740 nM
IC50 [4]: > 30 µM

Cc1cn2c(=O)n(-c3ccc(O)cc3)nc2c(N)n1
Ki [1]: 1320 nM
Ki [2]: 5160 nM
Ki [3]: 1000 nM
IC50 [4]: > 30 µM

O=c1[nH]c(-c2ccccc2)cn2c(=O)n(-c3ccccc3O)nc12
Ki [1]: > 30000 nM
Ki [2]: 21600 nM
Ki [3]: 1480 nM
IC50 [4]: > 30 µM

Cc1cn2c(=O)n(-c3ccccc3)nc2c(N)n1
Ki [1]: 485 nM
Ki [2]: 4370 nM
Ki [3]: 67 nM
IC50 [4]: > 30 µM

C#CCOc1ccc(-c2cn3c(=O)n(-c4ccccc4)nc3c(N)n2)cc1
Ki [1]: 10.6 nM
Ki [2]: > 30000 nM
Ki [3]: > 30000 nM
IC50 [4]: > 30 µM
